# High-throughput results from PubChem.
# Most compounds without a hit are left out; they make up all but 0.85% or so of the library.
# OXTR potentiator: potentiates the human oxytocin receptor response | 0.061% of 320,000 active | AID 2445 | activation, % at 3 µM | CHO-OTR cells, Fluo-8 calcium fluorescence, potentiator mode; 0% = oxytocin EC15, 100% = EC100;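 active = activation above that plate's cutoff, the mean activation of tested compounds plus 3 SD, cut at about 6.6% in these data, passing the limit was not always enough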;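 note: 100% uses oxytocin at 75 nM as the full agonist control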
# Target sequence (P30559 whole entry, looked up): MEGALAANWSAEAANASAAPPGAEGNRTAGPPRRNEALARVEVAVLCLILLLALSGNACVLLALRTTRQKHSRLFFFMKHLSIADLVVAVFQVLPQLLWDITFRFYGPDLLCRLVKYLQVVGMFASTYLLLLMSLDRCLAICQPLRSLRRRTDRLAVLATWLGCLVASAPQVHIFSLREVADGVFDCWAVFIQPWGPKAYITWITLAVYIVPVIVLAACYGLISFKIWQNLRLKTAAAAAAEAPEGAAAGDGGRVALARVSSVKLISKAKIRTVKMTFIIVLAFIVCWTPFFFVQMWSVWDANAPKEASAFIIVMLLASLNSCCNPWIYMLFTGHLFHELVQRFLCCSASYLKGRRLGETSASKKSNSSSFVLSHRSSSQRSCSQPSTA
#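 Material: CHO-OTR cells, human receptor; compound dosing: single dose, 3.0 µM nominal final compound concentration; schedule: 6 min compound pre-incubation at room temperature, 100 s kinetic read; measured by: kinetic Fluo-8 calcium fluorescence; read-out basis: % activation vs EC15 and EC100 oxytocin; controls: EC15 oxytocin alone as 0%, 75 nM oxytocin as 100%; replicates: singlicate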
# CRFBP-R2 agonist: agonists of human CRF-binding protein/CRF-R2 receptor complex; 0.46% of 350,000 active; HEK293 CRF-R2/CRF-BP, calcium dye fluorescence (FLIPR); percent of saturating CRF peptide response; activation, % at 13.2 µM;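 active = activation of at least 50%, plus an integration ratio under a set limit after plate pattern correction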;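 note: plate controls were neutral control wells without compound for no effect and CRF at EC100 for full effect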
# V1aR counter: counter-screen for oxytocin receptor agonists: human V1a receptor agonists; CHO-V1R cells, Fluo-8 calcium fluorescence, agonist mode; 0% DMSO, 100% 3 nM vasopressin; activation, % at 3 µM; 0.25% of 320,000 active; AID 2797;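 active = activation above the mean activation of all tested compounds plus 3 SD, per screening run, cut at about 20% in these data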;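 note: signal is peak over basal fluorescence ratio across a 100 second FLIPR read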
# TRPN1 ag: activates the zebrafish TRPN1 channel; 0.18% of 220,000 active; activation, % at 3 µM; HEK293 zebrafish TRPN1-YFP, Fluo-8 calcium fluorescence; 100% = response to 87 µM carbachol;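 active = activation above its plate's cutoff, the mean activation of test wells on that plate plus 3 SD, cut at about 19% in these data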;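 note: 0% = DMSO alone and 100% = 87 µM carbachol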
#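 System: zebrafish TRPN1-YFP in HEK293 cells / Dosing: 3 µM single point / Timing: dye loading 1 h at 37 °C, then 30 min room temperature / Signal: Fluo-8 calcium fluorescence, excitation 470-495 nm, emission 515-575 nm / Read-out basis: percent activation from peak over basal fluorescence ratio, control-normalized / Control set: high carbachol 87 µM, low DMSO alone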
# TRPML3 agonist: activates the human TRPML3 channel. HEK293 TRPML3-YFP, Fluo-8 calcium fluorescence; 100% = the carbachol control signal. AID 1448. activation, % at 3 µM. 0.29% of 220,000 active;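 active = activation above its plate's cutoff, the mean activation of the plate's test wells plus 3 SD, cut at about 12% in these data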;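 note: 0% = DMSO only wells and 100% = carbachol wells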
#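 Test system – HEK293 line with stable expression of human TRPML3-YFP channel · Control set – carbachol 87 µM final as high control (100%), DMSO as low control (0%) · Signal – Fluo-8 calcium dye fluorescence, ex 470-495, em 515-575 nm · Incubation – 1-h 37 °C dye load, 5-s basal, 120-s post-compound reads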
# OXTR ag: activates the human oxytocin receptor. CHO-OTR cells, Fluo-8 calcium fluorescence; normalized: DMSO 0%, oxytocin 100%. activation, % at 3 µM. 0.32% of 320,000 active. AID 2435;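 active = activation above the mean of all tested compounds plus 3 SD, cutoff set per screening run, cut at about 20% in these data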;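 note: peak over basal fluorescence ratio from a 100 s FLIPR kinetic read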
# Starred values were filed as active, the others as inactive; nt = no result given.
SMILES,OXTR potentiator,CRFBP-R2 agonist,V1aR counter,TRPN1 ag,TRPML3 agonist,OXTR ag
CC1=CC(C)(C)N(C(=O)CSc2nnc(C)s2)c2ccc(C)cc21,-1,-1,-1,-1,-1,-2
CN1CCC[C@@H]1CCNC(=O)c1cccc2c1C(=O)c1ccc(N3CCCC3)cc1S2(=O)=O,-8,14,2,nt,nt,4
COc1ccc(N/C(N)=N/c2nc(C)cc(C)n2)cc1,nt,70*,nt,nt,nt,nt
CN(C)c1ccc(/C=C2\C(=N)N3N=C(CC(=O)N4CCCCC4)SC3=NC2=O)cc1,-7,55*,8,nt,nt,7
CCOc1ccc(CNC(=O)CN2C(=O)CSc3ccc(S(=O)(=O)N4CCOCC4)cc32)cc1,nt,-2,nt,nt,nt,nt
COC(=O)C1=C(C)N(Cc2ccccc2)C(=NCC(C)C)N[C@H]1c1cccc(F)c1,-11,5,23*,nt,nt,31*
CCCCCCCCCCOC(=O)Cn1c(COc2ccc(Cl)cc2)[n+](C)c2ccccc21,-11,1,18,nt,nt,17
O=C1CSC(=S)N1N=Cc1c(F)cccc1Cl,nt,55*,nt,nt,nt,nt
CC(C)CC(NC(=O)c1ccccc1)C(=O)N/N=C/c1ccco1 (configuration not stated),2,178*,3,2,7,1
CCOC(=O)CC1C(=O)NCCN1c1nc2c(C)cccn2c(=O)c1/C=C1\SC(=S)N(CC(C)C)C1=O (configuration not stated),nt,nt,nt,36*,12*,nt
CC(C)N(CCNC(=O)c1nn(Cc2ccccc2)c(=O)c2ccccc12)C(C)C,-5,nt,-1,nt,nt,-1
Nc1ncn(C(=S)Nc2ccccc2)n1,nt,-3,nt,nt,nt,nt
COc1cccc(/C(O)=C/c2nc3ccc(C(=O)NCCc4ccc(Cl)cc4)cc3[nH]c2=O)c1,nt,140*,nt,1,1,nt
Cc1ccc(S(=O)(=O)N(C)CC(=O)NCCCc2ccccc2)cc1,4,61*,0,nt,nt,0
CCCNC(=O)/C(=C/c1cn(S(=O)(=O)N(C)C)c2ccccc12)NC(=O)c1ccc(OC)cc1,-13,78*,-1,1,6,0
COCCN(C(=O)C1CCN(C(=O)c2ccccc2C)CC1)c1c(N)n(CC(C)C)c(=O)[nH]c1=O,1,4,0,nt,nt,2
OCCCc1nc2n(n1)C(c1cccs1)C=C(c1ccccc1)N2 (configuration not stated),-12,nt,50*,0,0,82*
O=C(O)CCC(C(=O)O)N1C(=O)C2C3CCC(C3)C2C1=O (configuration not stated),nt,2,nt,nt,nt,nt
COc1ccc(C(=O)Nc2cc(C(C)=O)c(C)oc2=O)cc1,-11,0,1,1,1,-1
CCOc1ccc2nc(/N=C/c3nc(-c4ccc(Br)cc4)oc3O)sc2c1,-3,147*,1,0,0,0
CCCCCC(=O)N1C[C@@H](n2cc(COC(=O)c3ccccc3)nn2)[C@H](O)C[C@@H]1c1ccc(Cl)cc1,nt,3,nt,nt,nt,nt
CCN1C(=O)[C@H]2[C@@H](c3ccc(Cl)cc3)N3C(=O)CN(CC4CC4)C(=O)[C@@]3(C)[C@H]2C1=O,5,0,0,nt,nt,0
CC(=O)C(C(C)=O)c1cc(NS(=O)(=O)c2ccccc2)ccc1NS(=O)(=O)c1ccccc1,-4,160*,0,nt,nt,3
CCCCCn1nc(C(=O)N2CCc3ccccc32)c2ccccc2c1=O,-1,4,-1,nt,nt,-1
COc1ccccc1/C=C1/SC(=S)N(CCC(=O)Nc2cccnc2)C1=O,-16,3,2,nt,nt,0
SMILES,OXTR potentiator,CRFBP-R2 agonist,V1aR counter,TRPN1 ag,TRPML3 agonist,OXTR ag
CC1=C(C(=O)N(C)C)CC(CC(=O)NCCCN(C)C)C(=O)N1CCC1=CCCCC1 (configuration not stated),nt,-1,nt,nt,nt,nt
CC(=O)Nc1sc2c(c1-c1nc3ccccc3s1)CN(C(C)C)CC2,1,94*,14,nt,nt,12
CC12CCC(C(=O)N(CC(=O)O)C1=O)C2(C)C (configuration not stated),-9,2,1,1,1,-1
CC(C)(C)C(=O)/C=c1\s/c(=C\c2ccc(-c3ccc([N+](=O)[O-])cc3)o2)c(=O)n1CC(=O)NC(N)=O,-8,212*,47*,31*,16*,36*
CC(Oc1ccc(C#N)cc1)C(=O)N1CC=C(c2ccccc2)CC1 (configuration not stated),-7,-2,3,nt,nt,2
COc1ccccc1N1CCN(C2CCCCC2NS(=O)(=O)c2ccc(Cl)cc2)CC1 (configuration not stated),-3,212*,0,nt,nt,-3
Cc1ccsc1/C=C/C1=Cc2c(sc(NC(=O)CSc3n[nH]c(N)n3)c2C#N)C(C)(C)C1,-8,34,5,0,1,46*
Cc1cc(C)c2c(n1)sc1c(O)cc(=O)[nH]c12,-10,3,1,1,1,-1
Cc1ccc(S(=O)(=O)N2CCN(C(=S)NCC3CCCO3)CC2)cc1 (configuration not stated),-4,0,1,nt,nt,1
O=C(Nc1nnc(-c2ccccc2)o1)c1cc(Cl)sc1Cl,-6,188*,-1,1,1,-1
CC1CCCC(C)N1C(=O)c1cc(-c2ccc3c(c2)OCO3)on1 (configuration not stated),-10,0,0,nt,nt,0
COc1ccc(Nc2nc(N)nc(CSc3nncn3C)n2)cc1,-2,10,0,-1,1,0
COc1ccccc1C(=O)NNC(=S)NC(=O)c1sc2ccccc2c1Cl,-12,170*,34*,1,2,49*
CCCN(CCC)S(=O)(=O)c1ccc(C(=O)Nc2nnc(-c3cccc(OC)c3)o2)cc1,-1,100*,0,1,1,-2
CC(=O)Nc1ccc(-c2cn3c(n2)SCC3)cc1,-8,3,1,nt,nt,1
O=C(NNC(=O)c1ccccc1O)c1cc2ccccc2o1,-6,1,3,nt,nt,0
Cc1ccc(NS(=O)(=O)c2c(C)nc3sccn3c2=O)cc1,-6,2,1,nt,nt,3
O=C(O)C(c1ccccc1)N1C(=O)/C(=C\c2ccc(-c3ccccc3Cl)o2)SC1=S (configuration not stated),-16,91*,5,nt,nt,0
COCCN(C(=O)COC(=O)CCC1CCCCC1)c1c(N)n(Cc2ccccc2)c(=O)[nH]c1=O,nt,-1,nt,nt,nt,nt
Cc1ccc[n+](-c2nc([O-])sc2C=O)c1,-4,92*,9,7,3,6
CCOc1ccc(CCNC(=O)c2ccc(Cl)c(S(=O)(=O)N3CCOCC3)c2)cc1OCC,4,1,3,nt,nt,-1
CC(=O)c1c(O)c(C)c(O)c2c1OC1=CC(=O)C(C(C)=O)C(=O)[C@@]12C (some centres not stated),nt,5,nt,nt,nt,nt
